Source: PubChem (Johns Hopkins Ion Channel Center)
TRPC6 act – mouse TRPC6 channel activation; HEK293-TRPC6 membrane potential dye fluorescence; stronger effect = higher value; B-score at 10 µM; hit rate 0.13% among 310,000; AID 2550;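 active = B-score of the integrated fluorescence ratio above library mean plus 3 SD, and starting fluorescence ratio within library mean plus 5 SD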;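 also: higher score means more depolarization so channel activation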
TRPC4 PAM – allosterically enhances the mouse TRPC4 cation channel. Q9QUQ5. AID 2227. hit rate 0.42% among 310,000. HEK293 TRPC4beta/mu-opioid, DAMGO EC20, Fluo-4 Ca2+ flux; stronger effect = higher value. B-score at 10 µM;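 active = B-score of calcium response area above 5 SD of library B-scores, with initial fluorescence ratio within 5 SD of library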;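 also: B-score of integrated fluorescence ratio over time as area under calcium response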
TRPC4 act – activators of mouse TRPC4 channel | AID 2237 | Q9QUQ5 | HEK293 TRPC4beta/mu-opioid, Fluo4 calcium fluorescence; stronger effect = higher value | B-score at 10 µM | hit rate 0.49% among 310,000;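 active = B-score above 5 SD of library B-scores, and initial fluorescence ratio not above library mean plus 5 SD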;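 also: positive B-score marks a calcium rise read as TRPC4 activation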
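Material: HEK293 stable line with TRPC4beta plus mu-opioid receptor; technique: Fluo4 calcium-sensitive dye fluorescence, kinetic, 1 Hz baseline; timing: Fluo4 dye loading 45 min at room temperature, 110 s recording; controls: assay buffer as low control, maximal DAMGO as high control; read-out: integrated baseline-normalised fluorescence ratio, converted to per-well B score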
TRPC4 inh – inhibitors of mouse TRPC4 channel; Q9QUQ5; HEK293 TRPC4beta/mu-opioid, DAMGO-evoked Fluo4 calcium flux; stronger effect = lower value; B-score at 10 µM; hit rate 0.39% among 300,000;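 active = B-score over 3 SD under the library average, no early fluorescence shift, positive overall ratio signal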
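Assay system: HEK293 cells with stable TRPC4beta plus mu-opioid receptor expression; Probe or stimulus: DAMGO in two steps, submaximal then maximal; Dosing: single-point compound dosing; Measured by: Fluo4 calcium-dye fluorescence, kinetic read; Read-out basis: B score from integrated Fluo4 fluorescence ratio.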
TRPC6 inh – blocks the mouse TRPC6 cation channel; hit rate 1.1% among 310,000; Q61143; HEK293-TRPC6, membrane potential dye, ACh-evoked depolarization; stronger effect = lower value; B-score at 10 µM;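 active = B-score under library mean minus 3 SD, initial fluorescence not abnormally high, positive integrated signal ratio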;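 also: B-score derived from integrated fluorescence ratio over the kinetic read; more negative B-score means stronger inhibition of depolarization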
The depositor's hits bear a star; i = inactive; nt = no result shown; ! = repeats disagree. Sampled rows, rich in hits. Any-hit rate of the full collection: about 2.3%.

SMILES	TRPC6 act	TRPC4 PAM	TRPC4 act	TRPC4 inh	TRPC6 inh
CCc1ccc(NC(=O)N(CCCN2CCOCC2)Cc2cccs2)cc1	i	i	51*	i	i
O=C(Nc1c(C(=O)N2CCOCC2)cnn1-c1ccccc1)c1ccc(F)cc1	i	i	i	i	i
CCCSc1cc(N)cc([N+](=O)[O-])c1	i	i	i	-5*	i
Cc1cc(Nc2ccccc2)nc(NCc2ccccc2)n1	i	i	i	-6*	i
O=C1CCc2cc(S(=O)(=O)Nc3ccc(F)cc3)cc3c2N1CC3	i	i	i	i	i
CCN(Cc1ccccc1)C(=O)Cn1c(=O)n(CC(=O)N2CCCCC2)c(=O)c2sccc21	i	i	i	i	i
Cc1cc(C)c(NC2=NCC(=O)N2C2CCCCC2)c(C)c1	i	i	i	i	i
Cc1cccn2c(=O)c3cc(S(=O)(=O)c4ccccc4)c(=N)n(Cc4ccco4)c3nc12	i	10*	i	i	i
O=C(Nc1ccncc1)c1ccccc1Cl	i	i	i	i	i
CCn1c(-c2cc(-c3ccc(C)c(C)c3)nc3ccccc23)n[nH]c1=S	i	i	i	i	i
CC(C)C(=O)N1CCN(c2ccccc2NC(=O)c2ccco2)CC1	i	i	i	-10*	i
COc1ccccc1/C=C/CN1CCCC(CCC(=O)NCc2ccccc2F)C1 (stereo not given)	i	i	113*	-6*	i
O=C(Nc1ccc(Cl)c([N+](=O)[O-])c1)C(NCCCO)c1ccccc1 (stereo not given)	i	i	i	i	i
CC1(c2ccc(OC(F)F)cc2)NC(=O)N(CC(=O)Nc2ccccc2)C1=O (stereo not given)	i	i	68*	i	i
CCn1c2ccccc2c2cc(CNCCCN3CCOCC3)ccc21	i	i	i	i	-6.3*
COc1ccccc1CCC(=O)OCC(=O)Nc1c(C)nn(-c2ccccc2)c1C	i	i	i	i	i
c1ccc(CCNc2nc(-c3ccccn3)nc3ccccc23)cc1	i	i	i	-6*	i
COc1ccccc1C1CCN(C(=O)c2ccccc2)CC1	i	i	i	i	i
CCN1CCCC1CNC(=O)c1cc2c(-c3cccc(OC)c3)nn(C)c2s1 (stereo not given)	i	i	i	i	i
Cc1cccc(/C=N/NC(=O)c2cc(Br)ccc2O)n1	i	65*	i	i	i
CCOC(=O)c1c(CSc2ccccc2)n(C)c2cc(Br)c(OC)c(O)c12	i	i	i	i	i
CCC(=O)N1CCc2cc(Br)cc(S(=O)(=O)NCCCN(CC)Cc3ccccc3)c21	i	i	148*	i	i
CCOC(=O)c1cnc(-n2nc(C)cc2C)nc1NC1CCCCC1	i	18*	i	i	i
Cc1ccc(/C=N/NC(=O)NC2CCCCC2)o1	i	72*	i	i	i
O=C(CSc1nnc(-c2ccc(Cl)cc2Cl)n1C1CCCCC1)N1CCCC1	i	i	i	-6*	i
SMILES	TRPC6 act	TRPC4 PAM	TRPC4 act	TRPC4 inh	TRPC6 inh
O=C(c1ccccc1F)N1CCN(c2ccc([N+](=O)[O-])c3cccnc23)CC1	i	29*	i	i	i
Cc1ccn2c(NC3CCCCC3)c(C(C)C)nc2c1	i	i	i	-7*	i
Cc1ccc(-n2cc(CN3CCC(CO)(Cc4ccccc4)CC3)cn2)cc1	i	i	i	i	i
CC(=O)Nc1ccc(/C=N/N2C(=O)NC(C)(c3ccc(OC(F)F)cc3)C2=O)cc1 (stereo not given)	i	i	95*	i	i
Cc1ccnc(SCC(=O)NC2CCCCCC2)n1	i	i	i	i	i
COc1cc(-c2noc(C)c2-c2ccc(N(C)C)nc2)cc(OC)c1OC	i	i	66*	i	i
CN(C)c1ccc(N=Nc2ccccc2C(=O)OCC(=O)NCC2CCCCC2)cc1	i	i	i	i	i
